The target in data set [1] is Muscarinic acetylcholine receptor M3 (Rattus norvegicus) (UniProt P08483). In words: Positive allosteric modulation of muscarinic acetylcholine receptor M3 in Sprague-Dawley rat urinary bladder assessed as increase in 8 Hz electrical field stimulation-induced bladder contraction by measuring tension of isolated bladder contraction at 1 uM (reference value: 2.21 +/- 0.26 g). The method in brief: (§1)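 Female Sprague-Dawley rats, 9–10 weeks old. Longitudinal bladder strips (~10×2 mm) in Krebs at 37°C, gassed with 95% O2/5% CO2. EFS at 8 Hz, 10 s trains, 0.3 ms pulses, voltage set to give about half-maximal response. Drug added cumulatively at 1, 3 and 10 μM, 10 stimulations per concentration. Contraction = peak minus basal tone, averaged over the last 3 contractions and compared with pre-drug value (n=7).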

Data set [2] concerns the target T1, Muscarinic acetylcholine receptor M1 (Homo sapiens) (UniProt P11229).
T1 sequence (whole entry): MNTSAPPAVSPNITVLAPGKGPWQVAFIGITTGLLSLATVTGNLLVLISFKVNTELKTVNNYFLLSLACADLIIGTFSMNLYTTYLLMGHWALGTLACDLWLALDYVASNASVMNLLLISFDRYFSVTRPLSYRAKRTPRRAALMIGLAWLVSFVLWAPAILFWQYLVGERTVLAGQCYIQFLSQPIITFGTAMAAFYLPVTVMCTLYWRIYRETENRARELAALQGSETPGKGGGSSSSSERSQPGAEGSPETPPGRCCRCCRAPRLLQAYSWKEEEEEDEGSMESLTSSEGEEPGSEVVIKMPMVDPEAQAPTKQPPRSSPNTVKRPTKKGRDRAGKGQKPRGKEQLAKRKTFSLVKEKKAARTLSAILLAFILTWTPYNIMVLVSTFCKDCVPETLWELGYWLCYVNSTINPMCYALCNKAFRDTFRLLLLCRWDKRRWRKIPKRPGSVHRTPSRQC
In words: Positive allosteric modulation of recombinant human muscarinic acetylcholine receptor M1 expressed in CHOK1 cells assessed as increase in carbachol-induced intracellular calcium flux at 10 uM preincubated for 5 mins followed by carbachol addition by Fluo4-AM dye based FLIPR assay relative to carbachol. It is filed as functional, cell-based. The settings on record: CHO-K1. The method in brief: (§2)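 CHO-K1 cells stably expressing human or rat M1–M5; M2 and M4 lines also co-express human Gα16. Cells loaded with 3.1 μM Fluo-4 AM in HBSS/20 mM HEPES pH 7.5/BSA/2.5 mM probenecid for ~2 h at room temperature. Test substance at 10 μM final, then carbachol (0.0024 nM–100 μM) ~5 min later; Ca2+ read by FLIPR Tetra. Fold shift = carbachol EC50 without / with test substance, from logistic fits.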

The target of data set [3] is T2, Muscarinic acetylcholine receptor M4 (Homo sapiens) (UniProt P08173).
T2 sequence (whole entry): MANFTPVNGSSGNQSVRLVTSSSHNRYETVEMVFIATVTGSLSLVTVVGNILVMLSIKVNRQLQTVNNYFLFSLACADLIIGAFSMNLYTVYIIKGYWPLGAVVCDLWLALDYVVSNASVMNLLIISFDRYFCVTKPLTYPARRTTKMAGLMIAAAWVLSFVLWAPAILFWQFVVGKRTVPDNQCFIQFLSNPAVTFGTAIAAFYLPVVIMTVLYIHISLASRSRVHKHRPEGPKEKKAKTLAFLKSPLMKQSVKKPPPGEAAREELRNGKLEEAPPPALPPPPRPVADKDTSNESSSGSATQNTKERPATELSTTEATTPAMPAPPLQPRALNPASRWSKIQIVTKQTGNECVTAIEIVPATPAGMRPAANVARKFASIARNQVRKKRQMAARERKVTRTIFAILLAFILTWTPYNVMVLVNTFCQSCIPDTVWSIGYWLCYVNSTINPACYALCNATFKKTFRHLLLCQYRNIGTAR
Kind of data set: Positive allosteric modulation of recombinant human muscarinic acetylcholine receptor M4 expressed in CHOK1 cells coexpressing G-alpha16 assessed as increase in carbachol-induced intracellular calcium flux at 10 uM preincubated for 5 mins followed by carbachol addition by Fluo4-AM dye based FLIPR assay relative to carbachol. It is filed as functional, cell-based. The settings on record: CHO-K1. In short, it runs like this:
as §2

Data set [4] addresses T3, Muscarinic acetylcholine receptor M4 (Rattus norvegicus) (UniProt P08485).
T3 sequence (whole entry): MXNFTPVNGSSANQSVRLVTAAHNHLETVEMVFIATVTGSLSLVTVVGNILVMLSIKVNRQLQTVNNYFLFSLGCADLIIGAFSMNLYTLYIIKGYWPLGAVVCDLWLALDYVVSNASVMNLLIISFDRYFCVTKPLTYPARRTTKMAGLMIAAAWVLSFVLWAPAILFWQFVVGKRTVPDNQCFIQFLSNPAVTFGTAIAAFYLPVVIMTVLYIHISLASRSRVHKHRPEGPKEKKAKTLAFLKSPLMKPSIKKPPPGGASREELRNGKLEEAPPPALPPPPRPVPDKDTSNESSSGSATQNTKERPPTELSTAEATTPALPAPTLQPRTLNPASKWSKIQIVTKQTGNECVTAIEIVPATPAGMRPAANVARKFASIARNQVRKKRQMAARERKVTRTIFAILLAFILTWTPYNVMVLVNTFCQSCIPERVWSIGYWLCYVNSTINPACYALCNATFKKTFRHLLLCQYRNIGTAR
In words: Positive allosteric modulation of recombinant rat muscarinic acetylcholine receptor M4 expressed in CHOK1 cells coexpressing G-alpha16 assessed as increase in carbachol-induced intracellular calcium flux at 10 uM preincubated for 5 mins followed by carbachol addition by Fluo4-AM dye based FLIPR assay relative to carbachol. It is filed as functional, cell-based. Particulars: CHO-K1. In short, it runs like this:
as §2

Data set [5] can be described thus: Cmax in Crl:CD(SD) rat at 1 mg/kg, po measured up to 24 hrs by LC-MS/MS analysis. It is filed as ADME, organism-based. Set-up: dose 1 mg/kg, route oral. The settings on record: in vivo. The method in brief:
(§3)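 Male Crl:CD(SD) rats, 8 weeks old, food deprived (n=4); iv 0.3 mg/kg or po 1 mg/kg in DMF/propylene glycol/water for injection (1/1/8) containing 1 M NaOH (2 equivalents). Plasma sampled to 24 h, assayed by validated LC-MS/MS. Parameters from each animal by noncompartmental analysis, reported as means.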

Data set [6] in a line: Tmax in Crl:CD(SD) rat at 1 mg/kg, po measured up to 24 hrs by LC-MS/MS analysis. The settings on record: in vivo. It is filed as ADME, organism-based. The method in brief: as §3
Data set [7] can be described thus: AUCinfinity in Crl:CD(SD) rat at 0.3 mg/kg, iv measured up to 24 hrs by LC-MS/MS analysis. Particulars: in vivo. Set-up: dose 0.3 mg/kg, route intravenous, time infinity. It is filed as ADME, organism-based. In short, it runs like this: as §3
Data set [8] addresses Muscarinic acetylcholine receptor M3 (Rattus norvegicus) (UniProt P08483). In words: Positive allosteric modulation of muscarinic acetylcholine receptor M3 in Sprague-Dawley rat urinary bladder assessed as increase in 8 Hz electrical field stimulation-induced bladder contraction by measuring tension of isolated bladder contraction at 10 uM (reference value: 2.21 +/- 0.26 g). The method in brief:
as §1

Sequence of Muscarinic acetylcholine receptor M3 (Rattus norvegicus) (P08483 whole entry, looked up): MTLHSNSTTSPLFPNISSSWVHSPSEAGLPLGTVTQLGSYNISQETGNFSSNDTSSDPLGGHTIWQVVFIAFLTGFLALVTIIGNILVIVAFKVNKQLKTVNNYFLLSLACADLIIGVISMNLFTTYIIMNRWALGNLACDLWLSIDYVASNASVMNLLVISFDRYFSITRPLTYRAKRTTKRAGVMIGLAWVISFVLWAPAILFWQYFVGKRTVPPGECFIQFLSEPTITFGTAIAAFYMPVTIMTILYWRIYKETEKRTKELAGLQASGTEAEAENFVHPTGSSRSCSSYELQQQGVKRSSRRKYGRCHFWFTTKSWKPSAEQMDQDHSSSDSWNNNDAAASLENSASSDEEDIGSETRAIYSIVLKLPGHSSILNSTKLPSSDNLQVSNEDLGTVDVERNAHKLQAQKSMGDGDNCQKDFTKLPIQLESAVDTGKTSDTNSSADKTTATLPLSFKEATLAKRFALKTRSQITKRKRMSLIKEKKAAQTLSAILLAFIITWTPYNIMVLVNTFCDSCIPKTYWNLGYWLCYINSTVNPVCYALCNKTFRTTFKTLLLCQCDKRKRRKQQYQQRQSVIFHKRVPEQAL

Take `CC[C@@H]1CCCN1Cc1sc(NC(=O)c2cnc(N3CCC(C(=O)O)CC3)cn2)nc1-c1ccc(OC)c(C(F)(F)F)c1.Cl.Cl`: the Activity in data set [1] came out at 2.34 g; in data set [8], 3.49 g. Further, the fold change (FC) in data set [2] was 2.3; in data set [3], 1; in data set [4] it was 0.7. Besides, in data set [5], the Cmax (as a rule, the highest concentration seen after dosing) was 85.3 ng/mL. The Tmax (usually the time from dosing to the highest level) in data set [6] was found to be 18.6 min. Besides, in data set [7], the AUC(0-inf) (usually the area under the concentration-time curve extrapolated to infinity) amounted to 330 ng·h/mL.

Source of the values: ChEMBL document CHEMBL4622869, “Discovery and structure-activity relationships study of positive allosteric modulators of the M3 muscarinic acetylcholine receptor” (Bioorg Med Chem, 2020).
